MBD2 inh: inhibitors of MBD2 binding to methylated DNA, primary screen, biochemical, TR-FRET, DNA-binding domain, human; Methyl-CpG-binding domain protein 2 (Homo sapiens), Q9UBB5; MBD2 binding to methylated oligonucleotide; inhibition, % at 4.4 µM; 0.31% of 370,000 active; AID 686964, 2013; in the data active = inhibition above about 13%
Target sequence (Q9UBB5 whole entry, looked up, the tested form may be a part): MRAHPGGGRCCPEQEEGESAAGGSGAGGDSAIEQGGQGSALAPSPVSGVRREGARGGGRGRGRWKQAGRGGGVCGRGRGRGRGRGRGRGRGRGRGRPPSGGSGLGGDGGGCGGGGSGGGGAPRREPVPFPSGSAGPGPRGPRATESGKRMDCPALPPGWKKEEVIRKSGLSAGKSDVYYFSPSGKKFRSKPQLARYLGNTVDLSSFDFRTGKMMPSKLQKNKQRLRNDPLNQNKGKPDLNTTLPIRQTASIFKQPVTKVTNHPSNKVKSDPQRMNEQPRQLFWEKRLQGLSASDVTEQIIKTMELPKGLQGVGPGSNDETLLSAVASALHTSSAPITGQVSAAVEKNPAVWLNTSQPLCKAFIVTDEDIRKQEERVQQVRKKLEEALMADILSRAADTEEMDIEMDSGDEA
CSN deneddyl inh: inhibitors of CSN-mediated cullin deneddylation, primary screen, biochemical, fluorescence polarization, uHTS. COP9 signalosome complex subunit 5 (Homo sapiens), Q92905. Purified CSN, SCF-Nedd8-OG deneddylation. inhibition, % at 12.5 µM. 0.38% of 360,000 active. AID 651999, 2013;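 active = pattern-corrected inhibition above about 35%, with an unprinted fluorescence ratio check between 0.5 and 1.5, limit read from the data, passing the limit was not always enough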;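 also: 0% = enzyme with substrate and 100% = substrate without enzyme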
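Assay system: purified human Csn5 enzyme expressed in HEK293T cells; measure: % inhibition; also added: SCFSkp2-Nedd8OG substrate at 10 nM final; technique: fluorescence polarization; times: reaction 90 min, room temperature; medium: Tris buffer pH 7.5, NaCl, DTT, Tween-20, trehalose, ovalbumin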
ATG4B inhibitor: ATG4B protease inhibitors, primary screen, biochemical, fluorescence, uHTS; Cysteine protease ATG4B (Homo sapiens), Q9Y4P1; ATG4B cleavage of LC3-PLA2, NBD-HPC fluorescence, 1 h; inhibition, % at 8.33 µM; 0.51% of 340,000 active; AID 504462, 2011; in the data active = inhibition above about 40%
rCAG binder: binders of r(CAG) RNA repeats, primary screen, biochemical, fluorescence | r(CAG) RNA repeat, TO-PRO-1 dye displacement fluorescence | inhibition, % at 3 µM | 1.3% of 370,000 active | AID 651821, 2012;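 active = inhibition above the plate cutoff, the mean of all test compounds on that plate plus 3 SD, cut at about 35% in these data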;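 also: 0% = DMSO alone and 100% = 100 µM mitoxantrone as full dye displacement; higher means more dye released from RNA so lower well fluorescence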
UHRF1 binding: UHRF1 methylated DNA binding inhibitors, primary screen, counter-screen for MBD2 inhibitor project, biochemical, TR-FRET, human UHRF1, single concentration; E3 ubiquitin-protein ligase UHRF1 (Homo sapiens), Q96T88; UHRF1 binding to methylated oligo; inhibition, % at 4.4 µM; 0.75% of 370,000 active; AID 687016, 2013; in the data active = inhibition above about 21%;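 also: UHRF1 SRA domain binding a hemimethylated CpG hairpin DNA probe; 0% = median of test compound wells and 100% = reference inhibitor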
LEDGF integ inh: blockers of LEDGF/p75-dependent integrase strand transfer – biochemical, TR-FRET, high throughput, primary screen | inhibition, % at 3.7 µM | 0.64% of 370,000 active | TR-FRET IN-LEDGF/p75 DNA integration, Eu/Cy5 | HIV-1 integrase (with human LEDGF/p75);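 active = inhibition above the screen-wide mean plus 3 SD, cut at about 13% in these data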;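 also: signal is the Cy5 over europium emission ratio at 671 and 618 nm; 0% = plate median of compound wells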
IN multimer up: HIV-1 IN multimer formation enhancers, counter-screen for LEDGF/p75 integration inhibitor project, biochemical, TR-FRET. 17% of 2,000 active. AID 1053131, 2014. shares compounds with LEDGF integ inh. TR-FRET HIV-1 integrase multimerization. activation, % at 7.7 µM; in the data active = activation above about 8.9%
TRFRET interf: TR-FRET optical interference artefacts, confirmation, artefact control for LEDGF/p75-dependent integration inhibitor project, biochemical, HIV-1 IN multimerization; inhibition, % at 7.7 µM; shares compounds with LEDGF integ inh; TR-FRET optical interference counterscreen; 2,000 tested, under 10 active;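 active = inhibition above the mean over all tested compounds plus 3 SD, which no compound reached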;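 also: 0% = integrase with antibodies and DMSO and 100% = antibodies without integrase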
IN-LEDGF confirm: inhibitors of HIV-1 IN-LEDGF/p75 DNA integration, confirmation, biochemical, TR-FRET; shares compounds with LEDGF integ inh; AID 1053136, 2014; 36% of 2,000 active; TR-FRET LEDGF/p75-dependent HIV-1 integration; inhibition, % at 3.7 µM; in the data active = inhibition above about 14%
* hit, by the source's call; · = not tested or not shown. Sampled rows, rich in hits. Any-hit rate of the full collection: about 3.1%.

SMILES | MBD2 inh | CSN deneddyl inh | ATG4B inhibitor | rCAG binder | UHRF1 binding | LEDGF integ inh | IN multimer up | TRFRET interf | IN-LEDGF confirm
S=c1[nH]nc(-c2n[nH]c3c2CCC3)n1/N=C/C=C/c1ccco1 | 1 | 15 | 1 | 9 | 1 | 5 | · | · | ·
O=C1/C(=C/c2ccco2)SC(=S)N1C1CCS(=O)(=O)C1 (stereo unspecified) | 10 | 13 | -5 | 19 | 32* | 48* | 1 | -4 | 27*
Cc1noc(C)c1C(=O)Nc1ccccc1-c1ccccc1 | 1 | 0 | 16 | 0 | 0 | 27* | 0 | 0 | 1
CCCCCCCCN1C(=O)[C@@H](CC(=O)N2CCCCC2)C[C@@]2(C(=O)OC)C1=C[C@H](C(C)C)O[C@@H]2C1CC1 | 0 | · | · | 6 | 1 | 0 | · | · | ·
O=C(O)c1ccc(/C=N/Nc2ccc(Cl)nn2)cc1 | 3 | 0 | -7 | -2 | 1 | 21* | 1 | -5 | 1
S=C(Nc1ccc2nsnc2c1)N1CCCC1 | 1 | 15 | -5 | 1 | 6 | 32* | 2 | -6 | -2
CCC(=O)c1ccc(OCC(O)Cn2cnc3ccccc32)cc1 (stereo unspecified) | 3 | 0 | -2 | -6 | 2 | 36* | 11* | -57 | -3
COC(=O)[C@]12C[C@H](CC(=O)N3CCN(C(=O)c4ccco4)CC3)C(=O)N(Cc3ccccc3)C1=C[C@H](COCc1ccccc1)O[C@@H]2C | -2 | · | · | 5 | -1 | 0 | · | · | ·
O=C(COc1ccccc1[N+](=O)[O-])NCCC1=CCCCC1 | -2 | 9 | 13 | -9 | -2 | 18* | 0 | -2 | -1
O=C(O)CCCNC(=O)/C=C/c1ccco1 | 11 | 18 | 1 | 0 | 58* | 38* | 38* | -192 | 87*
CC(=O)N1CCC(N(C(=O)Nc2c(F)cccc2F)C(C)C)CC1 | -1 | -5 | 2 | 2 | -1 | 20* | 0 | -1 | -1
Cc1cc(NC(=O)/C=C/c2ccco2)ccc1NC(=O)c1ccccc1 | 8 | -6 | 7 | 5 | 2 | -2 | · | · | ·
CC(C)(C)c1ccc(CC(=O)N2CCC2(C)C(=O)NS(=O)(=O)c2ccc(C#N)cc2)cc1 (stereo unspecified) | 3 | 0 | · | 26 | -1 | 0 | · | · | ·
O=C(NNC(=O)C1CCN(S(=O)(=O)c2ccc(Cl)cc2)CC1)c1ccc(Cl)cc1 | -5 | 7 | -10 | -1 | 2 | 84* | 0 | 2 | 6
COCCCC1CCN(C(=O)C2CCC(=O)N(CCCc3ccccc3)C2)CC1 (stereo unspecified) | -3 | -1 | · | 0 | 2 | 20* | 2 | -6 | 2
CC(C)C(=O)Nc1ccc(NC(=O)c2ccc3c(c2)OCO3)cc1 | 1 | 0 | -4 | 6 | -1 | -3 | · | · | ·
N#Cc1cccc(NC(=O)OCCN2C(=O)CCC23CCC(c2ccccc2)CC3)c1 (stereo unspecified) | -1 | · | · | 3 | 1 | -3 | · | · | ·
O=C(/C=C/c1ccco1)Nc1sc2c(c1C(=O)O)CCC2 | 8 | 6 | -2 | 27 | 33* | 21* | 3 | -9 | -3
CC1CCCC(C)N1/N=C/c1ccc(O)c(O)c1 (stereo unspecified) | 0 | -7 | 1 | 6 | 12 | 20* | 22* | -77 | 53*
CCOC(=O)C1=C(C)N=c2s/c(=C/c3ccco3)c(=O)n2C1c1cccc(OC)c1 (stereo unspecified) | · | · | 1 | · | · | · | · | · | ·
Cc1ccc(Sc2ncccc2C(=O)NC2CCCCCC2)cc1C | -6 | 1 | 1 | 0 | 1 | 0 | · | · | ·
O=C(O)c1cccc(-n2cccc2/C=C/[N+](=O)[O-])c1 | 21* | 32 | 17 | 13 | 74* | 36* | 14* | -70 | 40*
COc1ccc(OC)c(S(=O)(=O)N2CCCC(C(=O)Nc3c(C)n(C)n(-c4ccccc4)c3=O)C2)c1 (stereo unspecified) | 1 | · | · | -2 | 2 | 4 | · | · | ·
CCOC(=O)N1CCN(C(=O)C[C@@H]2C(=O)N(Cc3ccc(OC)cc3)C3=CCN(C(=O)OC(C)(C)C)C[C@]32C(=O)OCC)CC1 | -1 | · | · | 2 | 1 | -2 | · | · | ·
O=C(OC12CCCN(C1)/C(=C/c1ccc(Cl)cc1)C2)c1ccccc1 (stereo unspecified) | -7 | · | · | 5 | 3 | 2 | · | · | ·
SMILES | MBD2 inh | CSN deneddyl inh | ATG4B inhibitor | rCAG binder | UHRF1 binding | LEDGF integ inh | IN multimer up | TRFRET interf | IN-LEDGF confirm
O=C(Nc1nccs1)Oc1ccccc1 | 3 | 2 | 4 | 0 | 1 | 16* | 1 | -4 | -10
CC1=NN2C(=N)/C(=C\c3ccc(SCc4ccccc4)o3)C(=O)N=C2S1 | -1 | 8 | -6 | 17 | 2 | 3 | · | · | ·
C/C=C(\C)C(=O)Nc1cccc(C2=NOC3(C2)C[C@@H](C(N)=O)N(C(=O)/C(C)=C/C)C3)c1 (stereo partly specified) | -2 | -1 | -12 | -1 | -1 | -3 | · | · | ·
CCOC(=O)C1CCCCN1C(=O)[C@@H]1CC=C[C@@H]2CCN(c3ccccc3)C(=O)[C@@H]21 (stereo partly specified) | 4 | · | · | · | -2 | -2 | · | · | ·
CCN(CC(=O)Nc1c(F)cccc1F)C(=O)C1CC(=O)N(CCc2ccccc2)C1 (stereo unspecified) | 2 | -1 | 2 | -3 | -1 | 35* | -2 | 12 | -10
O=C1C=C(c2cccs2)C[C@H](c2ccccc2)[C@H]1n1nnc([N+](=O)[O-])n1 | -5 | 1 | 4 | 12 | -4 | 14* | 2 | -8 | 18*
CCOC(=O)c1c2ccc(OCC(=O)N/N=C/c3ccc(Cl)cc3)cc2n2ccccc12 | 10 | · | · | 8 | 10 | 14* | -2 | 12 | 6
CCN(CCO)c1ccc(NC(=S)Nc2cccc(S(=O)(=O)N(C)C)c2)cc1 | -3 | 3 | -8 | 8 | 0 | 24* | 5 | -18 | 6

Bioassay records (PubChem BioAssay)
